What was measured:
Format in all cases: toxicity, cell-based
HEK-293T [1] = experiment: Incucyte cell viability with HEK293T; conditions: human, 10 µM, compound concentration 10 uM; note: filed as whole numbers so only -1 and 0 and 1 occur
Fibroblast = experiment: Incucyte cell viability with human fibroblast; conditions: 10 µM, compound concentration 10 uM; note: filed as whole numbers so only -1 and 0 and 1 occur
HEK-293T [2] = experiment: Multiplex assay against HEK293T; conditions: human;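 for Population Tubulin-Different-Phenotype (%): share of the cells with healthy nuclei that show this phenotype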
Outline: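 Cells were classed with CellPathfinder machine-learning gating, first as Hoechst high-intensity objects or normal cells, then (normal cells) as healthy, pyknosed or fragmented nuclei, and finally (pyknosed cells) as mitotic or apoptotic. Staining of live cells at seeding used Hoechst33342, BioTracker Green Microtubule Cytoskeleton Dye, MitoTracker Red and Annexin V Alexa Fluor 680, with imaging on a CQ1 microscope at 37°C and 5% CO2 after compound addition. Tubulin, mitochondrial-mass and membrane-permeability phenotypes are per cents of healthy-nucleus cells.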

[3] = 0 h, replicate number 1, timepoint 0 hours
[4] = 24 h, replicate number 1, timepoint 24 hours
[5] = 12 h, 1 µM, compound concentration 1 uM, replicate 1
[6] = 12 h, 1 µM, compound concentration 1 uM, replicate 2
[7] = 12 h, 10 µM, compound concentration 10 uM, replicate 1
[8] = 12 h, 10 µM, compound concentration 10 uM, replicate 2
[9] = 24 h, 1 µM, compound concentration 1 uM, replicate 1
[10] = 24 h, 1 µM, compound concentration 1 uM, replicate 2
[11] = 24 h, 10 µM, compound concentration 10 uM, replicate 1
[12] = 24 h, 10 µM, compound concentration 10 uM, replicate 2

CN(C)CCOc1ccc(-c2nc(-c3ccncc3)c(-c3ccc4c(c3)CC/C4=N\O)[nH]2)cc1 [SB590885]
Growth Rate (HEK-293T [1]; [3]): 1 | Growth Rate (HEK-293T [1]; 6 h, replicate number 1, timepoint 6 hours): 0 | Growth Rate (HEK-293T [1]; 12 h, replicate number 1, timepoint 12 hours): 0 | Growth Rate (HEK-293T [1]; 18 h, replicate number 1, timepoint 18 hours): 0 | Growth Rate (HEK-293T [1]; [4]): 0 | Growth Rate (Fibroblast; [3]): 0 | Growth Rate (Fibroblast; 18 h, replicate number 2, timepoint 18 hours): 1 | Growth Rate (Fibroblast; [4]): 1 | Growth Rate (Fibroblast; 24 h, replicate number 2, timepoint 24 hours): 0 | Population Apoptotic (%) (HEK-293T [2]; [5]): 25% | Population Fragmented Nuclei (%) (HEK-293T [2]; [5]): 15% | Population Healthy Nuclei (%) (HEK-293T [2]; [5]): 65% | Population Hoechst High Intensity Objects (%) (HEK-293T [2]; [5]): 22% | Population Membrane Permeable-Phenotype (%) (HEK-293T [2]; [5]): 30% | Population Mitochondria Different-Phenotype (%) (HEK-293T [2]; [5]): 8% | Population Mitotic Cells (%) (HEK-293T [2]; [5]): 74% | Population Normal (%) (HEK-293T [2]; [5]): 77% | Population Pyknosed Nuclei (%) (HEK-293T [2]; [5]): 18% | Population Tubulin-Different-Phenotype (%) (HEK-293T [2]; [5]): 44% | Total Cell Count (HEK-293T [2]; [5]): 678 | Population Apoptotic (%) (HEK-293T [2]; [6]): 17% | Population Fragmented Nuclei (%) (HEK-293T [2]; [6]): 2% | Population Healthy Nuclei (%) (HEK-293T [2]; [6]): 88% | Population Hoechst High Intensity Objects (%) (HEK-293T [2]; [6]): 12% | Population Membrane Permeable-Phenotype (%) (HEK-293T [2]; [6]): 12% | Population Mitochondria Different-Phenotype (%) (HEK-293T [2]; [6]): 23% | Population Mitotic Cells (%) (HEK-293T [2]; [6]): 82% | Population Normal (%) (HEK-293T [2]; [6]): 87% | Population Pyknosed Nuclei (%) (HEK-293T [2]; [6]): 8% | Population Tubulin-Different-Phenotype (%) (HEK-293T [2]; [6]): 76% | Total Cell Count (HEK-293T [2]; [6]): 1120 | Population Apoptotic (%) (HEK-293T [2]; [7]): 28% | Population Fragmented Nuclei (%) (HEK-293T [2]; [7]): 12% | Population Healthy Nuclei (%) (HEK-293T [2]; [7]): 69% | Population Hoechst High Intensity Objects (%) (HEK-293T [2]; [7]): 9% | Population Membrane Permeable-Phenotype (%) (HEK-293T [2]; [7]): 4% | Population Mitochondria Different-Phenotype (%) (HEK-293T [2]; [7]): 8% | Population Mitotic Cells (%) (HEK-293T [2]; [7]): 71% | Population Normal (%) (HEK-293T [2]; [7]): 90% | Population Pyknosed Nuclei (%) (HEK-293T [2]; [7]): 18% | Population Tubulin-Different-Phenotype (%) (HEK-293T [2]; [7]): 5% | Total Cell Count (HEK-293T [2]; [7]): 676 | Population Apoptotic (%) (HEK-293T [2]; [8]): 8% | Population Fragmented Nuclei (%) (HEK-293T [2]; [8]): 7% | Population Healthy Nuclei (%) (HEK-293T [2]; [8]): 87% | Population Hoechst High Intensity Objects (%) (HEK-293T [2]; [8]): 1% | Population Membrane Permeable-Phenotype (%) (HEK-293T [2]; [8]): 3% | Population Mitotic Cells (%) (HEK-293T [2]; [8]): 91% | Population Normal (%) (HEK-293T [2]; [8]): 98% | Population Pyknosed Nuclei (%) (HEK-293T [2]; [8]): 4% | Population Tubulin-Different-Phenotype (%) (HEK-293T [2]; [8]): 9% | Total Cell Count (HEK-293T [2]; [8]): 1929 | Population Apoptotic (%) (HEK-293T [2]; [9]): 24% | Population Fragmented Nuclei (%) (HEK-293T [2]; [9]): 15% | Population Healthy Nuclei (%) (HEK-293T [2]; [9]): 69% | Population Hoechst High Intensity Objects (%) (HEK-293T [2]; [9]): 24% | Population Membrane Permeable-Phenotype (%) (HEK-293T [2]; [9]): 23% | Population Mitochondria Different-Phenotype (%) (HEK-293T [2]; [9]): 14% | Population Mitotic Cells (%) (HEK-293T [2]; [9]): 75% | Population Normal (%) (HEK-293T [2]; [9]): 75% | Population Pyknosed Nuclei (%) (HEK-293T [2]; [9]): 15% | Population Tubulin-Different-Phenotype (%) (HEK-293T [2]; [9]): 48% | Total Cell Count (HEK-293T [2]; [9]): 670 | Population Apoptotic (%) (HEK-293T [2]; [10]): 10% | Population Fragmented Nuclei (%) (HEK-293T [2]; [10]): 6% | Population Healthy Nuclei (%) (HEK-293T [2]; [10]): 86% | Population Hoechst High Intensity Objects (%) (HEK-293T [2]; [10]): 18% | Population Membrane Permeable-Phenotype (%) (HEK-293T [2]; [10]): 27% | Population Mitochondria Different-Phenotype (%) (HEK-293T [2]; [10]): 7% | Population Mitotic Cells (%) (HEK-293T [2]; [10]): 89% | Population Normal (%) (HEK-293T [2]; [10]): 81% | Population Pyknosed Nuclei (%) (HEK-293T [2]; [10]): 6% | Population Tubulin-Different-Phenotype (%) (HEK-293T [2]; [10]): 65% | Total Cell Count (HEK-293T [2]; [10]): 1437 | Population Apoptotic (%) (HEK-293T [2]; [11]): 20% | Population Fragmented Nuclei (%) (HEK-293T [2]; [11]): 9% | Population Healthy Nuclei (%) (HEK-293T [2]; [11]): 85% | Population Hoechst High Intensity Objects (%) (HEK-293T [2]; [11]): 5% | Population Membrane Permeable-Phenotype (%) (HEK-293T [2]; [11]): 10% | Population Mitochondria Different-Phenotype (%) (HEK-293T [2]; [11]): 5% | Population Mitotic Cells (%) (HEK-293T [2]; [11]): 79% | Population Normal (%) (HEK-293T [2]; [11]): 94% | Population Pyknosed Nuclei (%) (HEK-293T [2]; [11]): 5% | Population Tubulin-Different-Phenotype (%) (HEK-293T [2]; [11]): 8% | Total Cell Count (HEK-293T [2]; [11]): 810 | Population Apoptotic (%) (HEK-293T [2]; [12]): 1% | Population Fragmented Nuclei (%) (HEK-293T [2]; [12]): 24% | Population Healthy Nuclei (%) (HEK-293T [2]; [12]): 73% | Population Hoechst High Intensity Objects (%) (HEK-293T [2]; [12]): 3% | Population Membrane Permeable-Phenotype (%) (HEK-293T [2]; [12]): 7% | Population Mitochondria Different-Phenotype (%) (HEK-293T [2]; [12]): 1% | Population Mitotic Cells (%) (HEK-293T [2]; [12]): 98% | Population Normal (%) (HEK-293T [2]; [12]): 96% | Population Pyknosed Nuclei (%) (HEK-293T [2]; [12]): 2% | Population Tubulin-Different-Phenotype (%) (HEK-293T [2]; [12]): 10% | Total Cell Count (HEK-293T [2]; [12]): 3237
